Test results from ChEMBL document CHEMBL4699543, “Preparation and evaluation of soluble epoxide hydrolase inhibitors with improved physical properties and potencies for treating diabetic neuropathic pain” (Bioorg Med Chem, 2020).

Columns and labels:
[1] = Lipophilicity, logP of compound at 100 uM incubated for 90 mins by HPLC analysis; format: physicochemical; details: for logP: 100 µM
[2] = Tmax in mouse at 0.3 mg/kg, po; format: ADME, organism-based; details: in vivo
Method in brief: (§1)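 Mice (n=4) given oral gavage cassette of 4 compounds, each 0.3 mg/kg, dissolved in 20% PEG400 in oleic acid rich triglycerides; plasma PK parameters calculated by one-compartment model.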

[3] = Cmax in mouse at 0.3 mg/kg, po; format: ADME, organism-based; design: route oral, dose 0.3 mg/kg; details: in vivo; method in brief: as §1
[4] = Half life in mouse at 0.3 mg/kg, po; format: ADME, organism-based; details: in vivo; method in brief: as §1
[5] = AUC in mouse at 0.3 mg/kg, po; format: ADME, organism-based; design: dose 0.3 mg/kg; details: in vivo; method in brief: as §1

CC[C@H](C)C(=O)N1CCC(NC(=O)Nc2ccc(C(F)(F)F)cc2)CC1
logP at […], 100 µM [1]: 3.84

Cc1occc1C(=O)N1CCC(NC(=O)Nc2ccc(OC(F)(F)F)cc2)CC1
logP at […], 100 µM [1]: 4.3

CC(C)C(=O)N1CCC(NC(=O)Nc2ccc(OC(F)(F)F)c(F)c2)CC1
Tmax [2]: 10 h | Cmax [3]: 423 nM | half-life [4]: 6.6 h | AUC [5]: 10.9 µM·h

O=C(Nc1ccc(OC(F)(F)F)cc1)NC1CCN(C(=O)C2CCOCC2)CC1
Tmax [2]: 4.2 h | Cmax [3]: 381 nM | half-life [4]: 6.3 h | logP at […], 100 µM [1]: 3.26 | AUC [5]: 6.37 µM·h

CC[C@H](C)C(=O)N1CCC(NC(=O)Nc2ccc(OC(F)(F)F)c(OC(F)(F)F)c2)CC1
logP [1]: 10.62

O=C(Nc1ccc(OC(F)(F)F)c(F)c1)NC1CCN(C(=O)C2CC2)CC1
logP at […], 100 µM [1]: 4.19

O=C(Nc1ccc(C(F)(F)F)cc1)NC1CCN(C(=O)c2cc[nH]c2)CC1
logP at […], 100 µM [1]: 3.26

CCC(=O)N1CCC(NC(=O)Nc2ccc(OC(F)(F)F)c(F)c2)CC1
Tmax [2]: 6.7 h | Cmax [3]: 479 nM | half-life [4]: 13 h | AUC [5]: 13 µM·h

CC[C@H](C)C(=O)N1CCC(NC(=O)Nc2ccc(OC(F)(F)F)c(F)c2)CC1
Tmax [2]: 5.2 h | Cmax [3]: 166 nM | half-life [4]: 3.3 h | AUC [5]: 2.17 µM·h

O=C(Nc1ccc(C(F)(F)F)c(F)c1)NC1CCN(C(=O)C2(C(F)(F)F)CC2)CC1
logP at […], 100 µM [1]: 5.52

O=C(Nc1ccc(C(F)(F)F)c(F)c1)NC1CCN(C(=O)C2CC2)CC1
logP at […], 100 µM [1]: 3.94

O=C(Nc1ccc(OC(F)(F)F)c(F)c1)NC1CCN(C(=O)C2(C(F)(F)F)CC2)CC1
logP at […], 100 µM [1]: 5.94

CC[C@H](C)C(=O)N1CCC(NC(=O)Nc2ccc(OC(F)(F)F)c(C(F)(F)F)c2)CC1
logP [1]: 9.02

CC[C@H](C)C(=O)N1CCC(NC(=O)Nc2ccc(C(F)(F)F)cn2)CC1
logP [1]: 3.22

CC[C@H](C)C(=O)N1CCC(NC(=O)Nc2ccc(OC(F)(F)F)c(Br)c2)CC1
logP at […], 100 µM [1]: 8.07

O=C(Nc1ccc(OC(F)(F)F)c(F)c1)NC1CCN(C(=O)N2CCOCC2)CC1
logP at […], 100 µM [1]: 3.93

O=C(Nc1ccc(OC(F)(F)F)c(F)c1)NC1CCN(C(=O)C2CCOCC2)CC1
Tmax [2]: 6.5 h | Cmax [3]: 332 nM | half-life [4]: 4.3 h | logP at […], 100 µM [1]: 3.73 | AUC [5]: 5.56 µM·h

O=C(Nc1ccc(C(F)(F)F)c(F)c1)NC1CCN(C(=O)C2CCOCC2)CC1
logP at […], 100 µM [1]: 3.52

CCOC(=O)N1CCC(NC(=O)Nc2ccc(C(F)(F)F)c(F)c2)CC1
logP at […], 100 µM [1]: 5.46

O=C(Nc1ccc(OC(F)(F)F)c(F)c1)NC1CCN(C(=O)C2CCCOC2)CC1 (stereo not given)
Tmax [2]: 2.1 h | Cmax [3]: 112 nM | half-life [4]: 3.2 h | AUC [5]: 0.785 µM·h

CCOC(=O)N1CCC(NC(=O)Nc2ccc(OC(F)(F)F)c(F)c2)CC1
logP at […], 100 µM [1]: 5.94

O=C(Nc1ccc(C(F)(F)F)c(F)c1)NC1CCN(C(=O)C2CCCOC2)CC1 (stereo not given)
logP at […], 100 µM [1]: 3.84

O=C(Nc1ccc(C(F)(F)F)cc1)NC1CCN(C(=O)C2CCCOC2)CC1 (stereo not given)
logP at […], 100 µM [1]: 3.41

CCC(=O)N1CCC(NC(=O)Nc2ccc(C(F)(F)F)c(F)c2)CC1
logP at […], 100 µM [1]: 3.76

O=C(Nc1ccc(C(F)(F)F)cc1)NC1CCN(C(=O)C2=COCC2)CC1
logP at […], 100 µM [1]: 3.37

CC[C@H](C)C(=O)N1CCC(NC(=O)Nc2ccc(OC(F)(F)F)c(Cl)c2)CC1
logP at […], 100 µM [1]: 7.7

O=C(Nc1ccc(OC(F)(F)F)cc1)NC1CCN(C(=O)C2CCCOC2)CC1 (racemic)
Tmax [2]: 6.5 h | Cmax [3]: 38 nM | half-life [4]: 3.1 h | AUC [5]: 0.483 µM·h
